PMI act: activators of human PMI, primary screen, biochemical, fluorescence intensity, near-Km mannose 6-phosphate; Mannose-6-phosphate isomerase (Homo sapiens), P34949; purified human PMI, coupled resazurin fluorescence, 20 min; active compounds read high; 1 = vehicle control, 0 substrate-free wells; activation factor at 20 µM; 0.005% of 190,000 active;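 active = activation factor of 2 or more at 20 µM, relative to plate controls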
Rad51 HR inh: human RAD51 strand exchange inhibitors, primary screen, biochemical, fluorescence; inhibition, % at 10 µM; DNA repair protein RAD51 homolog 1 (Homo sapiens), Q06609; AID 1385, 2008; 0.085% of 200,000 active; hRad51 DNA strand exchange, fluorescence dequenching;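 active = inhibition above 40% at the single screening dose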;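 also: 0% = DMSO control wells and 100% = blanks with heterologous ssDNA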
Target sequence (Q06609 whole entry, looked up): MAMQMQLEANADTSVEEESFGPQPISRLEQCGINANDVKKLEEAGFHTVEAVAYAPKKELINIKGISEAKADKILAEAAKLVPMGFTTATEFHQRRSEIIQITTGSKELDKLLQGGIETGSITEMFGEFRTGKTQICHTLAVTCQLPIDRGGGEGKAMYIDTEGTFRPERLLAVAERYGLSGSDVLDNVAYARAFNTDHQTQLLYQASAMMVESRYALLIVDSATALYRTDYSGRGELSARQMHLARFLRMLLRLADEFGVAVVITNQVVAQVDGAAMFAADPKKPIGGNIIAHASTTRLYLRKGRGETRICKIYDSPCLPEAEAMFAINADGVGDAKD
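Material: human Rad51–ssDNA filaments; Probe or stimulus: labelled 47-mer dsDNA for strand exchange; Doses: single 10 µM dose; Incubation: 37 °C 15-min filament assembly, 30-min compound preincubation, 15-min exchange; Technique: FRET fluorescence dequenching, excitation 485 nm, emission 520 nm; Measure: Fluorescence-based percent inhibition, control- and blank-normalised; Benchmarks: plate control and blank wells.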
PMI act satM6P: human PMI activators, high substrate, primary screen, biochemical, fluorescence intensity, near-saturating mannose 6-phosphate. Mannose-6-phosphate isomerase (Homo sapiens), P34949. coupled PMI enzyme assay, resazurin fluorescence, 20 min; active compounds read high; 1 = untreated enzyme, 0 = substrate-free blank. activation factor at 20 µM. 0.34% of 190,000 active. AID 1216, 2008;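 active = activation factor of 2 or more at 20 µM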
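assay system = human phosphomannose isomerase with PGI, G6PDH, diaphorase coupling enzymes | quantity = 15 ng/mL PMI | incubation = enzyme reaction with compound 20 min at room temperature | medium = HEPES pH 7.4 buffer with MgCl2 and Tween-20 | compound dosing = one concentration, 20 µM, in 1% DMSO | measured by = Diaphorase-driven resazurin-to-resorufin fluorescence, excitation 544, emission 590 nm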
m-calpain inh: inhibitors of pig calpain II, primary screen, biochemical, fluorogenic peptide substrate, 1536-well | purified calpain II, 30 min | inhibition, % at 16 µM | 0.37% of 220,000 active | AID 1236, 2008;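 active = inhibition above about 50%, limit read from the data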
HMGR II inh: inhibitors of E. faecalis class II HMGR, primary screen, biochemical, Enterococcus faecalis; HMG-CoA reductase (Enterococcus faecalis, mvaE); purified E. faecalis HMGR, NADPH absorbance 340 nm kinetic; inhibition, % at 10 µM; 0.41% of 190,000 active;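 active = inhibition above a set limit, the median over all tested compounds plus 3 SD, cut at about 9.5% in these data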;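 also: enzyme runs in reverse so mevalonate oxidation gives rising NADPH absorbance; 0% = complete reaction with DMSO and 100% = background rate lacking mevalonate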
* hit, by the source's call; nt = no result shown. An excerpt weighted towards active compounds, which were near 1.1% of everything screened.

SMILES | PMI act | Rad51 HR inh | PMI act satM6P | m-calpain inh | HMGR II inh
CSc1nc2ccccc2n1CC(=O)Nc1ccc(C)c(C)c1 | 0.9 | nt | 0.9 | 7.9 | -5.5
CC(=O)Nc1ccc(S(=O)(=O)NCC(=O)NC(C)c2ccc(S(N)(=O)=O)cc2)cc1 (stereo not given) | nt | -3.7 | nt | 7.9 | nt
CC1(c2ccccc2)NC(=S)N2C1NC(=S)N2c1ccccc1 (stereo not given) | 1.1 | nt | 1.2 | -5.7 | 1.5
CCc1ccc(OCCCC(=O)Nc2ccc(S(N)(=O)=O)cc2)cc1 | 0.9 | nt | 0.9 | 12.8 | -3.0
CCOc1ccc(NC(=S)N(CCc2c(C)[nH]c3ccccc23)Cc2cccnc2)cc1 | 0.9 | nt | 1 | 4.6 | -1.2
O=C1CSc2ccc(C(=O)O)cc2N1 | 1.2 | 1.2 | 1.1 | 15.7 | 0.3
Cc1cccc(OCCC(=O)Nc2ccc(C)c(S(=O)(=O)N3CCCCC3)c2)c1 | 0.9 | 5.4 | 0.9 | 55.1* | 2.1
O=c1c2c(-c3ccccc3)csc2ncn1/N=C/c1ccc(O)c([N+](=O)[O-])c1 | 1.3 | nt | 1.2 | 55.6* | -4.1
COc1ccc(S(=O)(=O)N2CCC(C(=O)N3CCCCC3)CC2)cc1Cl | 0.9 | 5.2 | 0.9 | -15.8 | -6.5
Cn1ccc(=S)c2ccccc21 | 1.6 | 16.6 | 2.2* | -20.5 | 8.1
COc1cc(-c2nc(S(=O)(=O)c3ccc(C)cc3)c(N(C)C)o2)cc(OC)c1OC | 1.5 | 3.8 | 2* | -3.4 | -1.1
COc1ccccc1/C=N/NC(=S)NCc1ccco1 | nt | nt | nt | 60.1* | nt
COc1ccccc1C(=O)N1c2ccccc2Sc2ccccc21 | 0.9 | 3.0 | 0.9 | 29.4 | 0.9
CCC(c1nnnn1C1CCCC1)N1CCC(C(N)=O)CC1 (stereo not given) | 1.1 | -8.6 | 1 | 35.9 | -2.4
Cc1cc(C(=O)COc2ccc(F)cc2Br)c(C)n1C | 0.9 | 3.2 | 0.9 | 1.3 | 9.6*
Cc1cccc(CSc2nc3ccncc3n2CC(=O)Nc2cc(C)cc(C)c2)c1 | 1 | 3.0 | 1 | -12.4 | 12.5*
O=C(O)CC(c1ccccc1)n1cccc1 (stereo not given) | 1.3 | nt | 2* | -29.7 | -0.8
CCCCC1=CC2=CC(=O)C(C)(OC(=O)CC)C(=O)C2=CN1CCc1ccc(Br)cc1 (stereo not given) | nt | 10.1 | nt | -99.5 | nt
Nc1cc(S(=O)(=O)N2CCCCC2)ccc1Oc1ccc(Cl)cc1 | 0.8 | 10.2 | 0.8 | 63.5* | -0.1
O=C(CSc1nnnn1-c1ccccc1)CSc1nnnn1-c1ccccc1 | 0.9 | -1.4 | 0.9 | 75.8* | -5.6
C=CCOc1ccc(C(=O)CC)cc1OC | 1 | -2.7 | 1 | 19.0 | -5.0
COc1cc(-c2nc(S(=O)(=O)c3ccc(C)cc3)c(N3CCOCC3)o2)cc(OC)c1OC | 1 | nt | 1.1 | 3.5 | -7.1
O=C(c1ccc(F)cc1)C1CCN(C(=S)NCC2CCCO2)CC1 (stereo not given) | 0.9 | 8.0 | 0.9 | -22.2 | 11.6*
COC(=O)CCC(=O)OC1(C)C(=O)C=C2C=C(C3CC3)OC=C2C1=O (stereo not given) | nt | -10.2 | nt | nt | nt
CSc1nc2ncc3c(n2n1)CC(C)(C)CC3=O | 1 | 15.1 | 0.9 | -25.6 | 9.9*
SMILES | PMI act | Rad51 HR inh | PMI act satM6P | m-calpain inh | HMGR II inh
O=C(Nc1ccc(F)cc1)C1CC(=O)n2cnnc2N1 (stereo not given) | 1 | 4.3 | 1 | 3.2 | 9.7*
Cn1c(NCc2ccco2)nc2c1c(=O)n(Cc1ccc(Br)cc1)c(=O)n2C | 0.8 | 1.3 | 0.8 | 71.0* | 1.5
C/C(=N\NC(=O)c1cccc(N/N=C(\C)c2ccccc2)c1)c1ccccc1 | 1.8 | -9.5 | 2.7* | -28.0 | -3.3
CC(C)COC(=O)Nc1nnc(SCCOc2ccccc2)s1 | 1 | -14.4 | 1.1 | -4.1 | 13.3*
O=C(Cn1cnc2ccccc2c1=O)Nc1ccc(S(=O)(=O)N2CCCC2)cc1 | 1 | -5.4 | 1 | -6.6 | -4.8
CC(C)(C)c1nc(NC(=O)Nc2ccccc2)sc1Br | 1 | 0.6 | 0.9 | 21.2 | 2.7
CCCCNC(=O)CSc1nc2cc3c(cc2c(=O)n1CCC(=O)NCCc1ccc(OC)c(OC)c1)OCO3 | 1.1 | 3.5 | 1.1 | -75.2 | -5.7
Cc1c(N/N=C(\C#N)C(=O)c2ccccc2)c(=O)n(-c2ccccc2)n1C | 1.6 | nt | 2.1* | 20.3 | -1.4
Cc1cc(C)c2c(c1)C1C=CCC1C(c1ccc(S(=O)(=O)N3CCOCC3)cc1)N2 (stereo not given) | 1.4 | 1.5 | 2.2* | -42.5 | -5.9
O=C(O)c1ccc(-c2noc(-c3cccc(F)c3)n2)cc1 | nt | -2.4 | nt | nt | nt
Cc1ccc(N/N=C/c2c(O)cc(C)oc2=O)cc1 | 1.4 | 3.9 | 2.2* | 11.3 | -4.7
Cc1ccc(C2CC(c3cccs3)=NN2C(=O)c2ccco2)o1 (stereo not given) | 1 | -0.8 | 0.9 | 51.4* | -1.6
O=c1c2cc(NC(=S)NCCN3CCCCCC3)ccc2nc2n1CCCCC2 | 0.9 | 15.5 | 0.9 | -8.4 | 0.9
CCOc1ccccc1C(=O)N1c2ccccc2Sc2ccccc21 | 0.9 | 6.2 | 1 | 55.1* | 0.4
CCN(CC)CCCNC1=C(Cl)C(=O)c2ccccc2C1=O | 0.8 | nt | 0.4 | 51.4* | 0.4
CCN(Cc1ccccc1)S(=O)(=O)c1cc(C(=O)NCCCN(C)C)ccc1OC | 1.1 | 1.0 | 1 | -8.4 | 11.7*
Cc1ccc(OCc2cnc(Cl)s2)c(C)c1 | 1 | -0.4 | 1 | -1.9 | 4.2
Nc1nc(SCc2ccc(Cl)c(Cl)c2)n[nH]1 | 1 | 7.0 | 1 | -6.7 | 1.3
CCOc1ccc(NC(=O)CC2C(=O)N(c3ccccc3)C(=O)N2CCc2cccs2)cc1 (stereo not given) | 0.9 | -0.1 | 0.9 | 20.0 | -6.8
Cc1ccc(NC(C)C(=O)N/N=C/c2c[nH]c3ccccc23)cc1 (stereo not given) | 0.9 | 7.0 | 0.9 | 1.4 | -6.2
C=CCn1c(O)c(N=Nc2ccccc2C)c2ccccc21 | 1.7 | 8.9 | 2.2* | -116.4 | -3.1
CC(C)C(NC(=O)C(Cc1ccccc1)NC(=O)OCc1ccccc1)C(=O)O (stereo not given) | 0.9 | -10.4 | 0.9 | 8.4 | -6.9
C=CCn1c(O)c(N=O)c2ccccc21 | nt | 2.0 | nt | 4.5 | nt
O=C(O)CSc1nnnn1-c1ccccc1 | 1 | 8.3 | 1 | -31.0 | -10.6
COc1ccc(Nc2nnc(-c3ccc(O)cc3)c3ccccc23)cc1 | 1 | 3.1 | 1 | 29.1 | 1.5

Source: PubChem (several laboratories)
